{"source": "ChEMBL document CHEMBL1125789", "about": "“Synthesis and selective class III antiarrhythmic activity of novel N-heteroaralkyl-substituted 1-(aryloxy)-2-propanolamine and related propylamine derivatives” (J Med Chem, 1991)", "key": {"Canis familiaris [1]": {"system": "Canis familiaris", "assay": "Ventricular conduction time by the compound in open chest anesthetized dog, after iv administration at a dose of 0.25 mg/kg.", "type": "functional, Canis lupus familiaris, Heart", "summary_of_the_method": "(§1)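 Mongrel dogs were anesthetized with sodium pentobarbital (30 mg/kg iv, then 5 mg/kg per h), the chest opened, and the heart paced at BCL 300 ms. Compound was given iv or intraduodenally. Ventricular conduction time was taken as the interval between electrograms at the proximal and distal sites of the recording electrode array. 2-5 dogs per dose.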"}, "Canis familiaris [2]": {"organism": "Canis familiaris", "assay": "repolarization to reach -60mV, in canine Purkinje Fibers at a concentration of 0.01 uM at 1000 ms (simulating normal heart rate)", "type": "functional, Canis lupus familiaris, Purkinje fiber", "summary_of_the_method": "(§2)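 Purkinje fiber bundles were stimulated with square-wave current pulses of 2.0 ms at twice threshold and equilibrated for at least 1 h, or until action potential parameters were steady. Each concentration was superfused for 45-60 min to reach steady state. Action potentials were recorded at four to six sites per fiber, under control and after drug.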"}, "Canis familiaris [3]": {"organism": "Canis familiaris", "assay": "Maximum rate of rise of the upstroke of transmembrane potential, in canine Purkinje Fibers at a concentration of 0.03 uM at 300 ms (simulating tachycardia)", "type": "functional", "conditions": "Canis lupus familiaris, Purkinje fiber", "summary_of_the_method": "(§3)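 Isolated canine Purkinje fiber bundles were driven by square-wave pulses 2.0 ms long at 2× threshold and equilibrated ≥1 h to steady state. Each concentration was superfused 45–60 min before recording, and action potentials were sampled at 4–6 sites per fiber in control and after drug, giving Vmax and APD to −60 mV.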"}, "Canis familiaris [4]": {"organism": "Canis familiaris", "assay": "Maximum rate of rise of the upstroke of transmembrane potential, in canine Purkinje Fibers at a concentration of 0.01 uM at 1000 ms (simulating normal heart rate)", "type": "functional", "conditions": "Canis lupus familiaris, Purkinje fiber", "summary_of_the_method": "as §3"}, "Canis familiaris [5]": {"system": "Canis familiaris", "assay": "Atrial effective refractory period by the compound in open chest anesthetized dog, after iv administration at a dose of 0.25 mg/kg.", "type": "functional, Canis lupus familiaris, Cardiac atrium", "summary_of_the_method": "(§4)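 Open-chest mongrel dogs under sodium pentobarbital anesthesia (30 mg/kg iv plus 5 mg/kg per h), paced at basic cycle length 300 ms. Atrial effective refractory period was determined by electrical stimulation before and after iv or intraduodenal compound and reported as change from control.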"}, "Canis familiaris [6]": {"system": "Canis familiaris", "assay": "Mean arterial pressure by the compound in open chest anesthetized dog, after iv administration at a dose of 0.25 mg/kg.", "type": "functional, Canis lupus familiaris, Artery", "summary_of_the_method": "(§5)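 Hemodynamics (heart rate, mean arterial pressure) recorded in pentobarbital-anesthetized (30 mg/kg iv, 5 mg/kg per h maintenance) open-chest mongrel dogs during the refractoriness study at BCL 300 ms. Readings were taken before and after iv or intraduodenal compound and expressed as change from control.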"}, "Canis familiaris [7]": {"system": "Canis familiaris", "assay": "Atrial effective refractory period by the compound in open chest anesthetized dog, after iv administration at a dose of 0.05 mg/kg.", "type": "functional, Canis lupus familiaris, Cardiac atrium", "summary_of_the_method": "as §4"}, "Canis familiaris [8]": {"organism": "Canis familiaris", "assay": "Maximum rate of rise of the upstroke of transmembrane potential, in canine Purkinje Fibers at a concentration of 0.10 uM at 1000 ms (simulating normal heart rate)", "type": "functional", "conditions": "Canis lupus familiaris, Purkinje fiber", "summary_of_the_method": "as §3"}, "Canis familiaris [9]": {"system": "Canis familiaris", "assay": "Ventricular effective refractory period by the compound in open chest anesthetized dog, after iv administration at a dose of 0.25 mg/kg.", "type": "functional, Canis lupus familiaris, Heart"}, "Canis familiaris [10]": {"system": "Canis familiaris", "assay": "Heart beat by the compound in open chest anesthetized dog, after iv administration at a dose of 0.05 mg/kg.", "type": "functional, Canis lupus familiaris", "summary_of_the_method": "as §5"}, "Canis familiaris [11]": {"organism": "Canis familiaris", "assay": "repolarization to reach -60mV, in canine Purkinje Fibers at a concentration of 0.03 uM at 1000 ms (simulating normal heart rate)", "type": "functional, Canis lupus familiaris, Purkinje fiber", "summary_of_the_method": "as §2"}, "Canis familiaris [12]": {"system": "Canis familiaris", "assay": "Mean arterial pressure by the compound in open chest anesthetized dog, after iv administration at a dose of 0.05 mg/kg.", "type": "functional, Canis lupus familiaris, Artery", "summary_of_the_method": "as §5"}, "Canis familiaris [13]": {"system": "Canis familiaris", "assay": "Ventricular effective refractory period by the compound in open chest anesthetized dog, after iv administration at a dose of 0.05 mg/kg.", "type": "functional, Canis lupus familiaris, Heart"}, "Canis familiaris [14]": {"organism": "Canis familiaris", "assay": "Maximum rate of rise of the upstroke of transmembrane potential, in canine Purkinje Fibers at a concentration of 0.01 uM at 300 ms (simulating tachycardia)", "type": "functional", "conditions": "Canis lupus familiaris, Purkinje fiber", "summary_of_the_method": "as §3"}, "Canis familiaris [15]": {"organism": "Canis familiaris", "assay": "repolarization to reach -60mV, in canine Purkinje Fibers at a concentration of 0.10 uM at 1000 ms (simulating normal heart rate)", "type": "functional, Canis lupus familiaris, Purkinje fiber", "summary_of_the_method": "as §2"}, "Canis familiaris [16]": {"system": "Canis familiaris", "assay": "Heart beat by the compound in open chest anesthetized dog, after iv administration at a dose of 0.25 mg/kg.", "type": "functional, Canis lupus familiaris", "summary_of_the_method": "as §5"}, "Canis familiaris [17]": {"system": "Canis familiaris", "assay": "Atrial conduction time by the compound in open chest anesthetized dog, after iv administration at a dose of 0.25 mg/kg.", "type": "functional, Canis lupus familiaris, Cardiac atrium", "summary_of_the_method": "(§6)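 Mongrel dogs anesthetized with sodium pentobarbital (30 mg/kg iv, then 5 mg/kg per h), chest opened, paced at BCL 300 ms. Atrial conduction time was taken as the interval between electrograms recorded at the proximal and distal sites of the atrial recording electrode array, before and after iv or intraduodenal dosing. Values are changes from control.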"}, "Canis familiaris [18]": {"organism": "Canis familiaris", "assay": "Maximum rate of rise of the upstroke of transmembrane potential, in canine Purkinje Fibers at a concentration of 0.03 uM at 1000 ms (simulating normal heart rate)", "type": "functional", "conditions": "Canis lupus familiaris, Purkinje fiber", "summary_of_the_method": "as §3"}, "Canis familiaris [19]": {"organism": "Canis familiaris", "assay": "Repolarization to reach -60mV, in canine Purkinje Fibers at a concentration of 0.01 uM at 300 ms (simulating tachycardia)", "type": "functional, Canis lupus familiaris, Purkinje fiber", "summary_of_the_method": "as §3"}, "Canis familiaris [20]": {"system": "Canis familiaris", "assay": "Ventricular conduction time by the compound in open chest anesthetized dog, after iv administration at a dose of 0.05 mg/kg.", "type": "functional, Canis lupus familiaris, Heart", "summary_of_the_method": "as §1"}, "Canis familiaris [21]": {"organism": "Canis familiaris", "assay": "Repolarization to reach -60mV, in canine Purkinje Fibers at a concentration of 0.10 uM at 300 ms (simulating tachycardia)", "type": "functional, Canis lupus familiaris, Purkinje fiber", "summary_of_the_method": "as §3"}, "Canis familiaris [22]": {"organism": "Canis familiaris", "assay": "Maximum rate of rise of the upstroke of transmembrane potential, in canine Purkinje Fibers at a concentration of 0.10 uM at 300 ms (simulating tachycardia)", "type": "functional", "conditions": "Canis lupus familiaris, Purkinje fiber", "summary_of_the_method": "as §3"}, "Canis familiaris [23]": {"organism": "Canis familiaris", "assay": "Repolarization to reach -60mV, in canine Purkinje Fibers at a concentration of 0.03 uM at 300 ms (simulating tachycardia)", "type": "functional, Canis lupus familiaris, Purkinje fiber", "summary_of_the_method": "as §3"}, "Canis familiaris [24]": {"system": "Canis familiaris", "assay": "Atrial conduction time by the compound in open chest anesthetized dog, after iv administration at a dose of 0.05 mg/kg.", "type": "functional, Canis lupus familiaris, Cardiac atrium", "summary_of_the_method": "as §6"}}}
{"smiles": "CN(CCCOc1ccc(NS(C)(=O)=O)cc1)Cc1ccc2cc(NS(C)(=O)=O)ccc2n1", "values": [{"measurement": "VCT", "setting": "Canis familiaris [1]", "value": -3}, {"measurement": "APD", "setting": "Canis familiaris [2]", "value": 36, "unit": "%"}, {"measurement": "Vmax", "setting": "Canis familiaris [3]", "value": -9}, {"measurement": "Vmax", "setting": "Canis familiaris [4]", "value": -1}, {"measurement": "AERP", "setting": "Canis familiaris [5]", "value": 70}, {"measurement": "MBP", "setting": "Canis familiaris [6]", "value": 4}, {"measurement": "AERP", "setting": "Canis familiaris [7]", "value": 53}, {"measurement": "Vmax", "setting": "Canis familiaris [8]", "value": -12}, {"measurement": "VERP", "setting": "Canis familiaris [9]", "value": 36}, {"measurement": "HR", "setting": "Canis familiaris [10]", "value": -16}, {"measurement": "APD", "setting": "Canis familiaris [11]", "value": 56, "unit": "%"}, {"measurement": "MBP", "setting": "Canis familiaris [12]", "value": 4}, {"measurement": "VERP", "setting": "Canis familiaris [13]", "value": 26}, {"measurement": "Vmax", "setting": "Canis familiaris [14]", "value": -1}, {"measurement": "APD", "setting": "Canis familiaris [15]", "value": 73, "unit": "%"}, {"measurement": "HR", "setting": "Canis familiaris [16]", "value": -26}, {"measurement": "ACT", "setting": "Canis familiaris [17]", "value": -4}, {"measurement": "Vmax", "setting": "Canis familiaris [18]", "value": -8}, {"measurement": "APD", "setting": "Canis familiaris [19]", "value": 15, "unit": "%"}, {"measurement": "VCT", "setting": "Canis familiaris [20]", "value": -1}, {"measurement": "APD", "setting": "Canis familiaris [21]", "value": 22, "unit": "%"}, {"measurement": "Vmax", "setting": "Canis familiaris [22]", "value": -14}, {"measurement": "APD", "setting": "Canis familiaris [23]", "value": 17, "unit": "%"}, {"measurement": "ACT", "setting": "Canis familiaris [24]", "value": -5}]}
